SR-BI uptake up: enhances SR-BI lipid uptake from DiI-HDL; 320,000 compounds, 0.096% hits; CHO ldlA[mSR-BI] cells, DiI-HDL uptake fluorescence, 3 h; 100 = double the neutral-control signal; activation, % at 12.5 µM;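 active = mean replicate activation of at least 60% and every replicate at or above 60%; inconclusive = mean or all-replicate condition met, but not both; inactive = mean below 60% and not all replicates reaching 60%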;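 note: 0% = median plate neutral-control signal and 100% = twice that signal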
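Material – SR-BI-overexpressing, LDLR-lacking CHO cells · Medium – BSA-supplemented, HEPES-buffered Ham's F12, pH 7.4 · Doses – single concentration · Times – compound with DiI-HDL co-incubation, 3 h at 37 °C · Measured by – bottom-read fluorescence, 550/595 nm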
SR-BI DiI inh: inhibitors of mouse SR-BI mediated HDL lipid uptake; Q61009; ldlA[mSR-BI] CHO cells, DiI-HDL uptake fluorescence, 3 h; inhibition, % at 12.5 µM; 320,000 compounds, 0.96% hits;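 active = mean replicate inhibition of at least 70% and a set share of replicates each scoring 70 or more; inconclusive = meets just one of the two criteria; inactive = fails both criteria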;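 note: 0% = median of neutral control wells and 100% = median of positive control wells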
Target sequence (Q61009 whole entry, looked up): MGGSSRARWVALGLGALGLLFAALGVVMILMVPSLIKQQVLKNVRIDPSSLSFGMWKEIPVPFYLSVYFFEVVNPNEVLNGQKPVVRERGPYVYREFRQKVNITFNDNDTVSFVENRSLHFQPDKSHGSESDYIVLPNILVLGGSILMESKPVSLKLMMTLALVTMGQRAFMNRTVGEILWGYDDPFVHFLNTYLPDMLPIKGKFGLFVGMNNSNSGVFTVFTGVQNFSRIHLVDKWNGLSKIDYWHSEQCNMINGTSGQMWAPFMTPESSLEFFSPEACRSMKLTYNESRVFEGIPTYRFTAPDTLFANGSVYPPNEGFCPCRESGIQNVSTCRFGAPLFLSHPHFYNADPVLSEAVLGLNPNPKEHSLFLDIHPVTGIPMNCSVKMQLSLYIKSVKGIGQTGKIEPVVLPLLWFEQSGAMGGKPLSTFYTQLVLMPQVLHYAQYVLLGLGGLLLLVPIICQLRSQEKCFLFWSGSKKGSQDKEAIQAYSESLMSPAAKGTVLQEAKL
CAL PDZ FP-1: human CAL PDZ-peptide interaction inhibition; Q9HD26; purified CAL PDZ, TMR-peptide fluorescence polarization, 1 h; inhibition, % at 20 µM; 330,000 compounds, 0.02% hits;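 active = highest replicate inhibition of at least 40%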;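 note: plate controls were DMSO neutral control wells for no effect and unlabeled competitor peptide control wells for full effect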
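Test system: tagged CAL PDZ domain / Buffer or medium: sodium phosphate/NaCl buffer pH 7.4 with TCEP, IgG, Thesit / Reagent: TMR-labelled reporter peptide T*-PRC34 bound in PDZ groove / Compound dosing: single point, 20 µM / Schedule: 1 h incubation at room temperature before polarization reading / Technique: fluorescence polarization (mP) / Benchmarks: unlabelled peptide, DMSO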
CAL PDZ FP-2: blocks peptide binding to the human CAL PDZ domain; Q9HD26; purified CAL PDZ, TMR-peptide fluorescence polarization, 1 h; inhibition, % at 24.9 µM; 300,000 compounds, 0.92% hits; AID 602252;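 active = mean inhibition of at least 30% with at least half of replicates also reaching 30%; inconclusive = no clear call, values can overlap the other calls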;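 note: 0% = DMSO neutral control and 100% = excess unlabeled competitor peptide PRC23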
dFosB activator: enhances mouse delta FosB homodimer DNA binding; purified delta FosB, TAMRA-CDK5 oligo fluorescence polarization; percent of positive-control signal above neutral wells; activation, % at 25 µM; 340,000 compounds, 0.99% hits; P13346;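 active = mean activation above about 17%, with every replicate also reaching it, limit read from the data, passing the limit was not always enough; inconclusive = only one of the two conditions met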
* hit, by the source's call; ? = inconclusive; nt = no result shown. This is a sample that favours compounds with a hit; in the whole collection about 2.8% have one here.

SMILES	SR-BI uptake up	SR-BI DiI inh	CAL PDZ FP-1	CAL PDZ FP-2	dFosB activator
Cc1ccc(C2(c3noc(CN(C)Cc4cnn(C)c4)n3)CCCC2)cc1	122*	-122	0	-4	-9
O=C(NNC(=O)c1ccc2[nH]c(=O)c(=O)[nH]c2c1)c1cccc(Br)c1	14	-14	-3	2	-6
CCCOc1ccc(C(=O)CCC(=O)OCC(=O)N(C)c2c(N)n(Cc3ccccc3)c(=O)[nH]c2=O)cc1	10	-10	1	38*	-4
C(=N\Nc1nc2ccccc2s1)/c1cccs1	0	0	-1	23	-10
CCOC(=O)N1CCN(S(=O)(=O)c2ccc(C(=O)N(CCN(C)C)c3nc4ccc(CC)cc4s3)cc2)CC1	3	-3	0	0	12
COc1ccc(-c2nnn(CC(=O)NCc3ccccc3)n2)cc1OC	13	-13	-2	0	11
COc1ccc(C(C)=O)cc1CC(=O)Nc1cccc(S(=O)(=O)N2CCOCC2)c1	-54	54	-1	0	-5
CN(CCc1ccccc1)C(=O)c1cc(COc2ccc(F)cc2Cl)on1	-20	20	-1	1	-21
CCc1nnc2n1N=C(c1ccc(OC)cc1)CS2	5	-5	-1	nt	-8
Cc1ccc(/C=C\c2nccc3c2[nH]c2ccccc23)cc1	-27	27	0	-5	42*
Cc1c(N(C)S(=O)(=O)c2cc(C(=O)N3CCCC3)ccc2Cl)c(=O)n(-c2ccccc2)n1C	10	-10	0	-1	-1
CCCSc1ccc([C@H]2N[C@@](C)(C(=O)OC)[C@H]3C(=O)N(C)C(=O)[C@@H]23)cc1OC	3	-3	-1	0	-5
CCOc1ccccc1C(=O)NCC(=O)OCc1csc(CC(=O)Nc2ccc(C)cc2)n1	-64	64	0	65*	-2
CC(C)CN(C(=O)COC(=O)CCC(=O)c1ccc(Cl)cc1)c1c(N)n(Cc2ccccc2)c(=O)[nH]c1=O	-16	16	-4	-8	8
COC(=O)c1sccc1NC(=O)c1cccc(Cl)c1	12	-12	-3	83*	2
CCN(CC)CCOC(=O)c1cc(Cl)c(N)cc1OC	-14	14	-2	-2	7
C/C(=N\NC(=O)c1cccc(N/N=C(\C)c2ccco2)c1)c1ccco1	-21	21	-3	0	-12
CC(=O)Nc1ccc2nc(-c3cccn3C)[nH]c2c1	-8	8	1	35*	1
C=CCc1c(C)c(C#N)c2nc3ccccc3n2c1NCCN(C)C	31	-31	-1	-2	15
C/C(=N\NC(=O)c1ccc(CSc2cccc3cccnc23)cc1)C1CCCCC1	-24	24	-1	-3	9
c1ccc(Nc2nc(N3CCCC3)nc(N3CCOCC3)n2)cc1	-66	66	0	-3	-3
Cc1ccccc1NS(=O)(=O)c1ccc(C(=O)NNC(=O)c2ccccc2O)cc1	-84	84*	-1	-2	-19
COc1ccc(Nc2nc(-c3cccs3)nc3ccccc23)c(OC)c1	-77	77*	0	-1	-10
CCc1ccc(-c2nc(SCC(=O)c3c(N)n(C4CC4)c(=O)[nH]c3=O)n[nH]2)cc1	15	-15	0	-1	42*
O=C(O)c1ccc2nc(-c3ccco3)c(-c3ccco3)nc2c1	4	-4	-2	-2	-8
CCN(CC)S(=O)(=O)c1ccc(NC(=O)c2ccc(Cl)nc2)cc1	-76	76*	-2	1	-10
Cc1cc(Br)ccc1OCC(=O)NNC(=O)c1ccc(NC(=O)C2CC2)cc1	-47	47	0	0	13
N#C/C(=C/c1ccc(-c2ccc([N+](=O)[O-])cc2)o1)C(=O)Nc1nc(-c2cccs2)cs1	-88	88*	-1	-3	2
N#C/C(=C\C1=C(N2CCOCC2)C(=C\c2ccc(Cl)cc2)/CC1)C(=O)Nc1ccccc1F	-37	37	0	-4	-17
O=Cc1ccc(OC(=O)/C=C/c2ccccc2)cc1	17	-17	0	79*	6

Screens as filed in PubChem.
